The results in this text go back to ChEMBL document CHEMBL4190402, “Development of a Novel Human Parathyroid Hormone Receptor 1 (hPTHR1) Agonist (CH5447240), a Potent and Orally Available Small Molecule for Treatment of Hypoparathyroidism” (J Med Chem, 2018).

≈ marks a conversion by molar mass, not a printed value. Calls of active or inactive are those of the source. The rule behind the calls is not given here.

Data set [1] can be described thus: Intrinsic clearance in human liver microsomes assessed per mg protein at 1 uM after 30 mins in presence of NADPH by LC-MS/MS analysis. The class given is ADME, microsome. To be noted: read-out: CLH.
The nature of data set [2]: Solubility of the compound in FaSSIF at 1 mM by HPLC-UV analysis. To be noted: FaSSIF. The class given is physicochemical. The gist of the method: (§1)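 A 1 mM DMSO stock (50 µL) was freeze-dried, then the residue taken up in 50 mM PBS pH 6.5 or FaSSIF pH 6.5. Sonicated 10 min, shaken 2 h, centrifuged, filtered. Filtrate concentration determined by HPLC-UV against each compound's calibration curve.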

Data set [3] in a line: Solubility of the compound in PBS at pH 6.5 at 1 mM by HPLC-UV analysis. Type of data set: physicochemical. To be noted: for solubility at 1000 µM: PBS, pH 6.5. The method, boiled down: as §1
Another data set deals with LLC-PK1. Description: Induction of cAMP production in porcine LLC-PK1 cells after 20 mins by enzyme immunoassay. Type of data set: functional, cell-based. To be noted: Sus scrofa. The gist of the method: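 Counter-screen on parent LLC-PK1 cells lacking hPTHR1. Conditions match the HKRK-B7 assay: 20 min at 37°C in IBMX-containing assay medium, then cAMP read by EIA.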
In general terms: Cyclic AMP is a second messenger, typically raised through Gs and lowered through Gi signalling.

Data set [4] addresses T1, Parathyroid hormone/parathyroid hormone-related peptide receptor (Homo sapiens) (UniProt Q03431).
T1 sequence (whole entry): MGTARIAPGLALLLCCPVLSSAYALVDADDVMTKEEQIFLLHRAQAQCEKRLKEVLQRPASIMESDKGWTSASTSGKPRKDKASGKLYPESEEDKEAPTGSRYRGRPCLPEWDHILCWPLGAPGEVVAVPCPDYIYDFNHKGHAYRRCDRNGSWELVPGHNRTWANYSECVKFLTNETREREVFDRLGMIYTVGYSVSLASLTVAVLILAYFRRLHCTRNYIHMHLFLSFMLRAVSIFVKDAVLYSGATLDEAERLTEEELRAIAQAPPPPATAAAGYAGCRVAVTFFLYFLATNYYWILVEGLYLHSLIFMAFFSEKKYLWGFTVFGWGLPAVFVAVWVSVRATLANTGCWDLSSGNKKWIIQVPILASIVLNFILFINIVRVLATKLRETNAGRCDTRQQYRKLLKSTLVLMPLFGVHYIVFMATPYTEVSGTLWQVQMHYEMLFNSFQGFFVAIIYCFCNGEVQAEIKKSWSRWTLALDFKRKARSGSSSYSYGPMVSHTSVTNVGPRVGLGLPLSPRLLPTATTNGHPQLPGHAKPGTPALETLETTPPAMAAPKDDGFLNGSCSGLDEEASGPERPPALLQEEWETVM
Description: (§2) Agonist activity at human PTHR1 expressed in HKRKB7 cells assessed as accumulation of intracellular cAMP after 20 mins by enzyme immunoassay. The class given is functional, cell-based. The gist of the method: (§3)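 HKRK-B7 cells (LLC-PK1 stably expressing hPTHR1), 1.0 x 10^3 per well, seeded overnight, then exposed to serially diluted compound in McCoy's 5A with 2 mg/ml BSA, 1 mmol/l IBMX and 2 mmol/l HEPES for 20 min at 37°C. Cells washed, frozen, lysed in 50 mmol/l HCl, cAMP read by EIA.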

Data set [5] concerns the target T2, Parathyroid hormone/parathyroid hormone-related peptide receptor (Homo sapiens, UniProt Q03431).
T2 sequence (Q03431 whole entry): T1 sequence (whole entry)
Described as §2. The class given is functional, cell-based. The gist of the method: as §3

Data set [6] concerns the target T1, Parathyroid hormone/parathyroid hormone-related peptide receptor (Homo sapiens). Description: Agonist activity at human PTHR1 expressed in HKRKB7 cells assessed as accumulation of intracellular cAMP at 1 mM after 20 mins by enzyme immunoassay relative to human PTH (1 to 34 residues). The class given is functional, cell-based. The method, boiled down:
as §3

The nature of data set [7]: Intrinsic clearance in human liver microsomes assessed per mg protein at 1 uM after 30 mins in absence of NADPH by LC-MS/MS analysis. To be noted: liver microsomes, read-out: CLH. Type of data set: ADME, microsome.

The solubility is how much of the substance goes into solution per volume. Broadly, the EC20 is the concentration at which the effect reaches the 20% level. The EC50 is the concentration that produces a half-maximal response. For the compound `Cc1ccccc1CCS(=O)(=O)N1CCC2(CC1)N=C(C1CCCCC1)NC2=O`, the microsomal CLint at 1 µM in data set [1] turned out to be 100 µL/min/mg. For the same compound, the results for the solubility at 1000 µM in data set [2] and in data set [3] were 15 µg/mL (≈ 35.9 µM) and 11 µg/mL (≈ 26.3 µM), respectively. The outcome with LLC-PK1 was inactive. Further, in data set [4], the concentration for an effect of 20% (EC20) worked out at 30 µM. For the same compound, the concentration for a half-maximal effect (EC50) in data set [5] was more than 1000 µM.

In the case of `O=C1NC(C2CCCCC2)=NC12CCN(S(=O)(=O)CCc1cccc3ccccc13)CC2`, the microsomal CLint at 1 µM in data set [1] stood at 300 µL/min/mg. For the same compound, the solubility at 1000 µM in data set [2] stood at 3.1 µg/mL (≈ 6.83 µM). In addition, in data set [3] (buffer, pH 6.5, 1000 µM, BLD = below limit of detection), the solubility result was “Bld”. For the same compound, the result in the data set with LLC-PK1 was inactive. Besides, the EC20 in data set [4] was determined as 15 µM.

As to `O=C1NC(C2CCCCC2)=NC12CCN(S(=O)(=O)c1cccc3ccccc13)CC2`, the result in the data set with LLC-PK1 was inactive. Also, the EC20 in data set [4] was 220 µM.

In the case of `O=C1NC(c2ccc(Cl)cc2)=NC12CCN(S(=O)(=O)c1cccc(Cl)c1)CC2`, the Activity in data set [6] came to 22%. Moreover, the outcome with LLC-PK1 was inactive.

With `O=C1NC(C2CCCCC2)=NC12CCN(S(=O)(=O)CCc1ccncc1)CC2`, in the data set on LLC-PK1, the outcome was inactive. In addition, the 20% effect concentration (EC20) in data set [4] was more than 1000 µM.

For `O=C1NC(c2ccccc2)=NC12CCN(S(=O)(=O)c1cccc(Cl)c1)CC2`, the Activity in data set [6] worked out at 1.9%. For the same compound, the outcome in the data set with LLC-PK1 was inactive.

Take `O=C1NC(C2CCCCC2)=NC12CCN(S(=O)(=O)c1cccc(Cl)c1)CC2`: the Activity in data set [6] is 45%. For the same compound, in the data set on LLC-PK1, the result was inactive. For the same compound, the EC20 in data set [4] came to 140 µM.

As to `CC(=O)Nc1cc(C)c(CCS(=O)(=O)N2CCC3(CC2)N=C(C2CCCCC2)NC3=O)c(C)c1`, the microsomal CLint at 1 µM in data set [1] amounted to 39 µL/min/mg; in data set [7] it was 18 µL/min/mg. The values for the solubility at 1000 µM in data set [2] and in data set [3] were 38 µg/mL (≈ 77.8 µM) and 8 µg/mL (≈ 16.4 µM), respectively. Besides, in the data set with LLC-PK1, the outcome was inactive. The EC20 in data set [4] amounted to 6.4 µM. The concentration for a half-maximal effect (EC50) in data set [5] is 26 µM.

Turning to `O=C1NC(c2ccncc2)=NC12CCN(S(=O)(=O)c1cccc(Cl)c1)CC2`, in data set [6], the Activity stood at 1%. Also, the result in the data set on LLC-PK1 was inactive.

With `O=C1NC(c2ccccc2Cl)=NC12CCN(S(=O)(=O)c1cccc(Cl)c1)CC2`, the Activity in data set [6] was determined as 18%. Also, in the data set with LLC-PK1, the result was inactive.

For the compound `O=C1NC(c2ccc(Cl)cc2Cl)=NC12CCN(S(=O)(=O)c1cccc(Cl)c1)CC2`, in data set [6], the Activity was determined as 23%. Also, the outcome in the data set on LLC-PK1 was inactive. For the same compound, the EC20 in data set [4] is 530 µM. Moreover, the EC50 in data set [5] is more than 1000 µM.

On to `Cc1cc(N(C)C(N)=O)cc(C)c1CCS(=O)(=O)N1CCC2(CC1)N=C(C1CCCCC1)NC2=O`, for which the microsomal CLint at 1 µM in data set [1] came to 23 µL/min/mg. The values for the solubility at 1000 µM in data set [2] and in data set [3] were 450 µg/mL (≈ 893 µM) and 290 µg/mL (≈ 576 µM), respectively. Moreover, the result in the data set with LLC-PK1 was inactive. Moreover, the 20% effect concentration (EC20) in data set [4] is 8.1 µM. Besides, in data set [5], the EC50 came to 67 µM.

With `O=C(O)c1ccc(C2=NC3(CCN(S(=O)(=O)c4cccc(Cl)c4)CC3)C(=O)N2)cc1`, the Activity in data set [6] came out at 1.3%. Moreover, the outcome in the data set with LLC-PK1 was inactive.

As to `O=C1NC(C2CCCCC2)=NC12CCN(S(=O)(=O)CCc1ccccc1)CC2`, in the data set with LLC-PK1, the outcome was inactive. Moreover, the EC20 in data set [4] was 240 µM.

Consider `O=C1NC(c2ccc(Cl)cc2Cl)=NC12CCN(S(=O)(=O)CCc1cccc3ccccc13)CC2`, for which the result with LLC-PK1 was inactive. Moreover, the concentration for an effect of 20% (EC20) in data set [4] came out at 150 µM.

Turning to `O=C1NC(C2CCCCC2)=NC12CCN(S(=O)(=O)Cc1ccccc1)CC2`, the outcome in the data set with LLC-PK1 was inactive. In addition, in data set [4], the 20% effect concentration (EC20) was more than 1000 µM.

Turning to `CC(=O)Nc1ccc(CCS(=O)(=O)N2CCC3(CC2)N=C(C2CCCCC2)NC3=O)c(C)c1`, the microsomal CLint at 1 µM in data set [1] is 46 µL/min/mg; in data set [7], 33 µL/min/mg. Further, the solubility at 1000 µM in data set [2] is 400 µg/mL (≈ 843 µM); in data set [3], 280 µg/mL (≈ 590 µM). Also, the outcome with LLC-PK1 was inactive. For the same compound, the EC20 in data set [4] came out at 11 µM. Moreover, the EC50 in data set [5] came out at 50 µM.

As to `C[C@H]1CC[C@H](C2=NC3(CCN(S(=O)(=O)c4cccc(Cl)c4)CC3)C(=O)N2)CC1`, the Activity in data set [6] is 35%. Further, in the data set with LLC-PK1, the outcome was inactive.
